Results as given in ChEMBL document CHEMBL4184152, “Thioether-stapled macrocyclic inhibitors of the EH domain of EHD1” (Bioorg Med Chem, 2018).
Active and inactive are the calls of the source. No cut-off for these calls is given here. Where a SMILES comes first, the peptide text is derived from it.

Experiments:
[1] = molecular target: T1, EH domain-containing protein 1 (Homo sapiens) (UniProt Q9H4M9); assay: Inhibition of EHD1-EH in human HeLa cells assessed as reduction in internalized transferrin-488 recycling at 50 uM measured after 60 mins by pulse-chase method; type: cell-based
T1 sequence (whole entry): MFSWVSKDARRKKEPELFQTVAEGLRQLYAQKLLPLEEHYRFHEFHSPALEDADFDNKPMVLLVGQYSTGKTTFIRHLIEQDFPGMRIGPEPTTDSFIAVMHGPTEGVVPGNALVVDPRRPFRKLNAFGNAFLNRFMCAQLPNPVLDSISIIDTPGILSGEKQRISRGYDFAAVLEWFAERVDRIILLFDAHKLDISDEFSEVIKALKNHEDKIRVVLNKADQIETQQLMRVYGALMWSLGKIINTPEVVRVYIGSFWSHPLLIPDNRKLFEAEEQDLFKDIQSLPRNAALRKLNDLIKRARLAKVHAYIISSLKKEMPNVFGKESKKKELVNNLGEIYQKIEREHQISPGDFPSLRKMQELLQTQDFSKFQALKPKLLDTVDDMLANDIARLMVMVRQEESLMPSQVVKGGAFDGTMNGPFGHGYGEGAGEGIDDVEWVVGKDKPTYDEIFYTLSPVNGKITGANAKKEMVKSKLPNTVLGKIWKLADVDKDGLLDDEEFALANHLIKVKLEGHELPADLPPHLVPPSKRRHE
Procedure, shortened: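 HeLa cells were grown in DMEM/10% FBS to 80% confluence, then starved 30 min in DMEM with 0.5% BSA. Cells got a 60-min pulse with Tf-488 (25 µg/mL), with inhibitor present. A 30-min chase followed with 2 mg/mL unlabeled transferrin plus inhibitor, 0.2% DMSO final. Cells were washed in cold PBS, trypsinized and fixed. Flow cytometry counted 10,000 live cells; 50 µM primaquine was the positive control.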

[2] = molecular target: T2, EH domain-containing protein 1 (Homo sapiens, UniProt Q9H4M9); assay: Binding affinity to GST-fused EHD1 EH domain (unknown origin) expressed in Escherichia coli BL21 cells measured after 1 hr in presence of 15 mM NaCl by fluorescence polarization assay
T2 sequence (Q9H4M9 whole entry): T1 sequence (whole entry)
Procedure, shortened: (§1)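 NaCl was 15 mM or 150 mM. Polarization was read 1 h after probe addition and re-read later to confirm equilibrium. Kd came from curve fits; technical triplicates, three independent experiments.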

[3] = molecular target: T3, Epidermal growth factor receptor substrate 15 (Homo sapiens, UniProt P42566); assay: Binding affinity to GST-fused Eps15 EH2 domain (unknown origin) expressed in Escherichia coli BL21 cells under high salt condition by fluorescence polarization assay
T3 sequence (P42566 whole entry): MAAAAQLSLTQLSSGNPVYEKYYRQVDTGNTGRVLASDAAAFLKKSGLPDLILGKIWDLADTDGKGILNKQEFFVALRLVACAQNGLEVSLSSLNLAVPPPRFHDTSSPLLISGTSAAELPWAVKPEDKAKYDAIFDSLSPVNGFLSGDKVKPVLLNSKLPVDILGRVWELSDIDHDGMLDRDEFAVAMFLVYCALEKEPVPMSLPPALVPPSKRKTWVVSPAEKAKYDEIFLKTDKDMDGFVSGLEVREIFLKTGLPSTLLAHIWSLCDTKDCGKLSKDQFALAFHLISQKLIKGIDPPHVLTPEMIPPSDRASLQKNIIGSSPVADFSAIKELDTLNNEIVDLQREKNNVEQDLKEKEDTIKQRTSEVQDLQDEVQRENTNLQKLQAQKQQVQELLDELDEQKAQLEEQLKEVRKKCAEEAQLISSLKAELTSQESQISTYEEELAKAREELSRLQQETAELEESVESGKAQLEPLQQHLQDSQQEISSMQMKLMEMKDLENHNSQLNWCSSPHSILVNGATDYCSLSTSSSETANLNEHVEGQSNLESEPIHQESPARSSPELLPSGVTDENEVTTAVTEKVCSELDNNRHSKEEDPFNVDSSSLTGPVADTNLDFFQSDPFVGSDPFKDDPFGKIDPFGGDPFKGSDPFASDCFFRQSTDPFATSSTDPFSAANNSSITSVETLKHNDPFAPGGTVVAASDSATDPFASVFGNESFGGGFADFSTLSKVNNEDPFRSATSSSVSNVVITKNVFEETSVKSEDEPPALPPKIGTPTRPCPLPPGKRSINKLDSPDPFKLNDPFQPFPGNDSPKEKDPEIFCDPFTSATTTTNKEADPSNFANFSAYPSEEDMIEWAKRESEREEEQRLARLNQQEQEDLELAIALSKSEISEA
Procedure, shortened: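 Eps15-EH2 protein concentration was set by A280 using an extinction coefficient of 13980 M-1cm-1. Binding of fluorescein-labeled peptides to Eps15-EH2 was measured in an FP direct binding format with varying protein concentration.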

[4] = molecular target: T2, EH domain-containing protein 1; assay: Binding affinity to GST-fused EHD1 EH domain (unknown origin) expressed in Escherichia coli BL21 cells measured after 1 hr in presence of 150 mM NaCl by fluorescence polarization assay; procedure, shortened: as §1
[5] = species: Homo sapiens; assay: Selectivity ratio of IC50 for GST-fused Eps15 EH2 domain (unknown origin) expressed in Escherichia coli BL21 cells to IC50 for GST-fused EHD1 EH domain (unknown origin)

inhibition [1]	Kd [2]	IC50 [3]	Kd [4]	SMILES	Ratio IC50 [5]
inactive	–	–	–	C#CCCC(=O)N[C@H]1CSCc2ccc(cc2)CSCCNC(=O)[C@H](CCC(=O)O)NC(=O)[C@H](CCC(=O)O)NC(=O)[C@H](Cc2ccccc2)NC(=O)[C@@H]2CCCN2C(=O)[C@H](CC(N)=O)NC(=O)[C@H](Cc2ccc(O)cc2)NC1=O (HELM PEPTIDE1{[C#CCCC(=O)[*:2]].C.Y.N.P.F.E.E}|CHEM1{[c1cc(C[*:1])ccc1CSCCN[*:2]]}$PEPTIDE1,CHEM1,2:R3-1:R1|PEPTIDE1,CHEM1,8:R2-1:R2$$$V2.0)	–
Active	–	–	–	COc1cc(NC(C)CCCN)c2ncccc2c1 (configuration not stated)	–
–	3 µM	> 100 µM	15.1 µM	CC(=O)N(CCCC[C@@H]1NC(=O)CNC(=O)[C@H](CCC(=O)O)NC(=O)[C@H](CCC(=O)O)NC(=O)[C@H](Cc2ccccc2)NC(=O)[C@@H]2CCCN2C(=O)[C@H](CC(N)=O)NC(=O)[C@H](Cc2ccc(O)cc2)NC1=O)C(=O)c1ccccc1-c1c2ccc(=O)cc-2oc2cc(O)ccc12 (HELM PEPTIDE1{E.E.G.[CC(=O)N(CCCC[C@H](N[*:1])C(=O)[*:2])C(=O)c1ccccc1-c1c2ccc(=O)cc-2oc2cc(O)ccc12].Y.N.P.F}$PEPTIDE1,PEPTIDE1,1:R1-8:R2$$$V2.0)	15
inactive	–	–	–	NC(=O)C[C@@H]1NC(=O)[C@H](Cc2ccc(O)cc2)NC(=O)CNC(=O)CNC(=O)[C@H](CCC(=O)O)NC(=O)[C@H](CCC(=O)O)NC(=O)[C@H](Cc2ccccc2)NC(=O)[C@@H]2CCCN2C1=O (HELM PEPTIDE1{Y.N.P.F.E.E.G.G}$PEPTIDE1,PEPTIDE1,1:R1-8:R2$$$V2.0)	–
